This note sets out measurements from article PMC5689159 (Biochemistry and Biophysics Reports, 2016).

One assay addresses litchi lectin. Briefly: tryptophan fluorescence quenching. It is filed as binding, Litchi chinensis. The note with it: free lectin; 150 mM NaCl, 10 mM CaCl2, pH 7.5, 298 K; n = 0.9. In a few lines: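 Steady-state fluorescence emission spectra of dilute lectin solutions (10−4−10−6 M) recorded at 298 K in 1 cm path-length quartz cells on a fluorescence spectrophotometer. UV–vis absorption spectra were taken under the same conditions.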

For assay [1], the target named is litchi lectin (Litchi chinensis seed lectin) (Litchi chinensis). Briefly: native gel or EMSA. A general note: A gel shift assay detects complexes by their altered migration in electrophoresis.

As a reminder, the stoichiometry N is the number of molecules, sites or subunits per partner or assembly.

As to `OC[C@H]1O[C@H](O[C@H]2[C@H](O)[C@@H](O)C(O)O[C@@H]2CO)[C@H](O)[C@@H](O)[C@@H]1O` (some centres unmarked) [maltose], the “Ka/ (10^4) (M^-1)” value on litchi lectin is reported as 4.9 (±0.2)×10^4.

In assay [1], “litchi lectin (Litchi chinensis seed lectin) (natural protein)” came in with a stoichiometry N of 2.
